From ChEMBL document CHEMBL1152638, “Natural product leads for drug discovery: isolation, synthesis and biological evaluation of 6-cyano-5-methoxyindolo[2,3-a]carbazole based ligands as antibacterial agents” (Bioorg Med Chem, 2009) come the findings set out here.

≈ marks a conversion by molar mass, not a printed value. Counter-ions that a name gives are not always drawn.

The test system of data set [1] is Mycobacterium tuberculosis. Description: Antitubercular activity against Mycobacterium tuberculosis H37Rv after 16 to 24 hrs by microplate alamar blue assay. In kind it is functional. In outline: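 H37Rv (ATCC 27294) in Middlebrook 7H12; twofold dilutions from 12.8 mM DMSO stocks, final 128 to 0.5 μM; 1 × 10^5 cfu/mL inoculum, aerobic 37 °C. Day 7: Tween 80 plus Alamar Blue added, then 16–24 h more. Fluorescence ex 530/em 590 nm; MIC is lowest concentration giving ≥90% reduction versus bacteria-only controls; rifampin, isoniazid positive controls.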
On the technique in general: Alamar Blue is a resazurin reagent that responds to reducing activity.

Another data set has as its system Bacillus anthracis. Description: Antibacterial activity against Bacillus anthracis deltaANR after 14 hrs by microplate alamar blue assay. Format: functional.
Data set [2] can be described thus: Cytotoxicity against human LoVo cells. In kind it is cell-based. The note with it: read-out: MIC.
The nature of data set [3]: Cytotoxicity against human KB cells. In kind it is cell-based. Particulars: read-out: MIC.
The next data set deals with Human alphaherpesvirus 2. Description: Antiviral activity against HSV2 infected in mink lung cells assessed as reduction in viral titer at 1 ug/ml. Format: functional. Also noted: scale not given: the % may be the effect or the level left.

Usually MIC stands for the lowest concentration found to suppress growth. As to `CN[C@@H]1C[C@H]2O[C@@](C)([C@@H]1OC)n1c3ccccc3c3c4c(c5c6ccccc6n2c5c31)C(=O)NC4` [STAUROSPORINE], the MIC came out at 14.7 µM (≈ 6.86 µg/mL) in data set [1] and 128 µM (≈ 59.7 µg/mL) in the data set with Bacillus anthracis.

Take `NNC(=O)c1ccncc1` [ISONIAZID]: in data set [1], the lowest concentration to inhibit growth (MIC) was 0.6 µM (≈ 0.0823 µg/mL).

Turning to `COc1c(C(N)=O)c2c3ccccc3[nH]c2c2c1c1ccccc1n2C`, the MIC in data set [1] is over 128 µM.

`CO[C@H]1/C=C/O[C@@]2(C)Oc3c(C)c(O)c4c(O)c(c(/C=N/N5CCN(C)CC5)c(O)c4c3C2=O)NC(=O)/C(C)=C\C=C\[C@H](C)[C@H](O)[C@@H](C)[C@@H](O)[C@@H](C)[C@H](OC(C)=O)[C@@H]1C` [RIFAMPIN] yielded an MIC in data set [1] of 0.1 µM (≈ 0.0823 µg/mL).

Take `COc1c(C#N)c2c3ccccc3n(C)c2c2[nH]c3ccccc3c12`: the results for the minimum inhibitory concentration (MIC) (in data set [1]; against Bacillus anthracis) were over 128 µM and over 200 µM, respectively.

On to `COc1c(C#N)c2c3ccccc3[nH]c2c2c1c1ccccc1n2Cc1ccccc1`, for which the MIC in data set [1] was 44.1 µM (≈ 17.7 µg/mL); with Bacillus anthracis, over 200 µM.

On to `COc1c(C#N)c2c3ccccc3n(C)c2c2c1c1ccccc1n2C`, for which the MIC in data set [1] is over 128 µM; in the data set on Bacillus anthracis, over 200 µM.

`COc1c(C#N)c2c3ccccc3[nH]c2c2[nH]c3ccccc3c12`: the MIC was over 128 µM in data set [1] and 6.3 µM (≈ 1.96 µg/mL) with Bacillus anthracis.

Take `O=C(O)c1cn(C2CC2)c2cc(N3CCNCC3)c(F)cc2c1=O` [CIPROFLOXACIN HYDROCHLORIDE]: the MIC against Bacillus anthracis is 0.1 µM.

As to `COc1c(C#N)c2c3ccccc3[nH]c2c2c1c1ccccc1n2C`, the MCC in data set [2] and in data set [3] was 5 µg/mL in each case. Moreover, the Activity in the data set on Human alphaherpesvirus 2 was 95%. For the same compound, the MIC in data set [1] was over 128 µM; against Bacillus anthracis, over 200 µM.

For `Cn1c2ccccc2c2c(O)c(C#N)c3c4ccccc4[nH]c3c21`, the minimum inhibitory concentration (MIC) in data set [1] is 56.6 µM (≈ 17.6 µg/mL); in the data set with Bacillus anthracis it was 6.3 µM (≈ 1.96 µg/mL).

On to `N#Cc1c(O)c2c3ccccc3[nH]c2c2[nH]c3ccccc3c12`, for which the MIC in data set [1] was found to be 15 µM (≈ 4.46 µg/mL); against Bacillus anthracis, 1.6 µM (≈ 0.476 µg/mL).

Take `N#Cc1c(O)c2c3ccccc3n(Cc3ccccc3)c2c2[nH]c3ccccc3c12`: the MIC was determined as 60.6 µM (≈ 23.5 µg/mL) in data set [1] and 1.6 µM (≈ 0.62 µg/mL) in the data set on Bacillus anthracis.
